Screening results deposited in PubChem by several laboratories.
SR-BI uptake up = activators of SR-BI mediated HDL lipid uptake. CHO ldlA[mSR-BI] cells, DiI-HDL uptake fluorescence, 3 h; 100 = double the neutral-control signal. activation, % at 12.5 µM. 320,000 tested, 0.096% active. AID 504775;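 active = mean replicate activation of at least 60% and every replicate at or above 60%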
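Material – SR-BI-overexpressing, LDLR-lacking CHO cells · Medium – BSA-supplemented, HEPES-buffered Ham's F12, pH 7.4 · Doses – single concentration · Times – compound with DiI-HDL co-incubation, 3 h at 37 °C · Measured by – bottom-read fluorescence, 550/595 nm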
ATG4B inh = inhibitors of human ATG4B cysteine protease; 340,000 tested, 0.51% active; AID 504462; ATG4B cleavage of LC3-PLA2, NBD-HPC fluorescence, 1 h; inhibition, % at 8.33 µM; in the data active = inhibition above about 40%
CAL PDZ FP-1 = human CAL PDZ-peptide interaction inhibition; inhibition, % at 20 µM; 330,000 tested, 0.02% active; AID 504414; purified CAL PDZ, TMR-peptide fluorescence polarization, 1 h; Q9HD26;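 active = highest replicate inhibition of at least 40%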
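Read-out basis: mP drop reported as inhibition | Assay system: Tagged CAL PDZ protein CerCALP, purified | Benchmarks: Unlabelled peptide for full inhibition, DMSO wells as neutral | Schedule: 1 h incubation at room temperature before polarization reading | Buffer or medium: Sodium phosphate/NaCl buffer pH 7.4 with TCEP, IgG, Thesit | Doses: Single point, 20 µM | Measured by: Fluorescence polarization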
SR-BI HDL uptake = inhibitors of mouse SR-BI mediated HDL lipid uptake; ldlA[mSR-BI] CHO cells, DiI-HDL uptake fluorescence, 3 h; inhibition, % at 12.5 µM; 320,000 tested, 0.96% active;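 active = mean replicate inhibition of at least 70% and a set share of replicates each scoring 70 or more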
Target sequence (Q61009 whole entry, looked up): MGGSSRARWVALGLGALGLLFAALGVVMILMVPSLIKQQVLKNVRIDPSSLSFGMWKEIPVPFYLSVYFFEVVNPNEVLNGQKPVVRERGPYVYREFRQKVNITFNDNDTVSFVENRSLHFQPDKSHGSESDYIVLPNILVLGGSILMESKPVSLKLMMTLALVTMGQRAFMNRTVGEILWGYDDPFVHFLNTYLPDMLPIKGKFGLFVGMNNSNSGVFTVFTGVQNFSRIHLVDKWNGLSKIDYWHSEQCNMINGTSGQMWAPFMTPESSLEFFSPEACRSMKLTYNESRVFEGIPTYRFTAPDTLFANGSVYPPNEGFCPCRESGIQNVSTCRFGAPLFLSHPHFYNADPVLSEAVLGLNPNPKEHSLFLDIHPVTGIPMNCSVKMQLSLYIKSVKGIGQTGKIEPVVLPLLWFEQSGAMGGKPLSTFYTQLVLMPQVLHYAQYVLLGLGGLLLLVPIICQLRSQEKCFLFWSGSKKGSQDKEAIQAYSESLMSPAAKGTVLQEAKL
CAL PDZ FP-2 = blocks peptide binding to the human CAL PDZ domain; 300,000 tested, 0.92% active; purified CAL PDZ, TMR-peptide fluorescence polarization, 1 h; Q9HD26; inhibition, % at 24.9 µM;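 active = mean inhibition of at least 30% with at least half of replicates also reaching 30%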
A number is an active result; - = inactive; ? = inconclusive; . = no result shown; + = active, no number. In the library only some 2.3% were active in any assay of this set; here they are far more common.

SMILES	SR-BI uptake up	ATG4B inh	CAL PDZ FP-1	SR-BI HDL uptake	CAL PDZ FP-2
O=C(CCc1c[nH]c2ccccc12)NCCc1ccc(Cl)cc1	-	-	-	-	36
COc1cc2c(cc1OC)CN(C(=S)Nc1ccccc1Cl)CC2	-	-	.	-	68.0
O=C(COc1ccccc1)NCC1COc2ccccc2O1 (stereo not given)	-	-	-	-	.
CN(C)CCN(C(=O)c1ccc2ccccc2c1)c1nc2ccc(F)cc2s1	-	-	-	-	-
Oc1ccccc1-c1cc(-c2ccc(F)cc2)n[nH]1	-	-	-	-	33.8
COc1ccc(CNc2ncnc3c2[nH]c2cc(OC)c(OC)cc23)cc1	-	-	-	-	.
O=C(CCc1ccccc1)NNC(=O)c1cc(Cl)ccc1O	-	-	-	115	-
CN(C)c1cccc(Oc2nc3c(c(=O)n(C)c(=O)n3C)n2C)c1	-	-	-	89	-
C/C(=N\O)C1CC(CC(=O)O)C1(C)C (stereo not given)	-	-	-	-	42.8
O=C(c1cc(-c2ccc(Cl)cc2Cl)on1)N1CCCC1	-	-	-	-	35
O=C(NC(=S)NNC(=O)c1ccccc1O)c1ccc(F)cc1	-	-	-	125	-
CC(/C=C1\SC(=O)N(CCCC(=O)O)C1=O)=C\c1ccccc1	-	-	-	-	-
CC(C)(O)CN(CCCNC(=S)Nc1ccccc1)C(=S)Nc1ccccc1	-	-	-	-	-
COc1ccc(NC(=O)C23CC4CC(CC(Cl)(C4)C2)C3)cc1S(=O)(=O)N1CCOCC1	-	-	-	-	-
Cc1cccc(OCCCn2c(CO)nc3ccccc32)c1	-	-	.	-	89
CCN(CC)CCNC(=O)C(=O)Nc1ccc(C(=O)OC)cc1	-	-	-	-	+
COc1ccccc1CN(C)S(=O)(=O)c1cccs1	-	-	-	-	64.1
O=C(CCNS(=O)(=O)c1ccccc1)NNC(=O)COc1ccc(Cl)cc1	-	-	-	-	-
CCOc1nc(OCC)c2[nH]c(C(=O)O)c(Br)c2n1	-	-	-	-	-
CN(/C=C/c1c([N+](=O)[O-])c(=O)n(C)c(=O)n1C)c1ccccc1	-	-	-	-	86
O=C(Cc1cccc(NC(=O)C2CCCN(C(=O)CCc3ccccc3)C2)c1)Nc1cccc(C(=O)N2CCCCC2)c1 (stereo not given)	.	-	-	.	-
O=C1C2C3C=CC(O3)C2C(=O)N1N=Cc1cccc2ccccc12 (stereo not given)	-	-	-	-	112
CN1CC(c2ccccc2)Oc2ccccc2C1=S (stereo not given)	-	-	-	-	66.6
Cn1nnnc1SCC(=O)C(C)(C)C	-	-	-	-	-
COc1ccc(OC)c(NC(=O)c2sc3nc(Cc4ccccc4)cc(C(F)(F)F)c3c2N)c1	-	-	-	71.2	.
SMILES	SR-BI uptake up	ATG4B inh	CAL PDZ FP-1	SR-BI HDL uptake	CAL PDZ FP-2
COc1ccccc1-c1cccc([C@@H]2C[C@H]3[C@H](CON3C)CN2S(=O)(=O)c2ccccc2C)c1	-	-	-	-	-
O=C(COc1cc(F)ccc1[N+](=O)[O-])Nc1cc(S(=O)(=O)N2CCCC2)ccc1Cl	-	-	-	75.0	-
COc1ccccc1NS(=O)(=O)c1ccc(N/N=C/c2c(C)nn(-c3ccccc3)c2N2CCCC2)c([N+](=O)[O-])c1	-	-	-	90	-
CC(C)CCN(CC(=O)NCc1ccc(F)cc1)S(=O)(=O)c1ccccc1F	-	-	-	-	-
CCCNC(=O)c1cc(-c2ccc(Br)cc2)on1	-	-	-	-	33
COc1ccc(OCCCC(=O)Nc2ncn[nH]2)cc1	-	-	-	-	-
CN(C(=O)c1ccccc1F)C(c1ccccc1)c1ccccc1	-	-	-	-	42
COc1ccc(NC(=O)C(=O)N/N=C/c2cc(C)n(-c3cccc(Cl)c3Cl)c2C)c(OC)c1	-	-	-	72.3	-
CCc1cccc(C)c1NC(=S)NCC1CCN(c2ccc(OC)cc2)C1 (stereo not given)	-	-	-	83	-
Cn1c(NCc2cccnc2)nc2c1c(=O)n(Cc1ccccc1F)c(=O)n2C	-	-	-	-	+
O=C(Cc1cccs1)N1CCN(S(=O)(=O)c2ccc(Cl)c(C(F)(F)F)c2)CC1	-	-	-	-	-
CCOc1ccc(NC(=O)c2ccc(NC(=O)CSc3nc4ccccc4c(=O)[nH]3)cc2)cc1	-	-	-	?	-
CCOc1ccc(C(C(=O)NCC2CCCO2)N(Cc2cccc(OC)c2)C(=O)c2snc(C(N)=O)c2N)cc1 (stereo not given)	.	-	-	.	-
CC(C)(C)C1CCC(=O)N(CCC#N)CC1 (stereo not given)	-	-	-	-	-
COCCCn1c(SCc2nnc(-c3ccc(OC)c(OC)c3)o2)nc2ccccc2c1=O	-	-	-	-	-
O/N=C(\CN1CCCCC1)c1ccccc1	-	-	.	-	-
COc1ccc(NC(=O)COC(=O)C2CC2)c(OC)c1	-	-	-	-	-
COC(=O)CN1C(=O)N/C(=C/c2ccc(OC)cc2)C1=O	-	-	-	-	-
O=C1CCC[C@@H]2C[C@@]3(C[C@@H]4CCN1[C@H]24)Nc1cc(Cl)c(Cl)cc1NC3=NCc1ccccc1	-	-	-	-	-
CC1=C(C(=O)OCCCCCl)C(c2cc3c(cc2Br)OCO3)NC(=O)N1 (stereo not given)	-	-	-	-	-
CC1(C(=O)N2CCN(C(=O)c3ccco3)CC2)CC1(Br)Br (stereo not given)	-	-	-	-	-
CN(Cc1ccccc1NCC(=O)Nc1ccccc1C#N)C1CCCCC1	-	-	-	-	.
CCCCOCCCNC(=O)CCCOc1ccccc1	-	-	-	-	-
O=C(Nc1nc2ccc3ccccc3c2s1)c1ccc(N2CCCCC2)c([N+](=O)[O-])c1	-	-	-	-	-
Cc1cc(C#Cc2c(-c3ccccc3)n(C)c3ccccc23)ccc1F	-	-	-	-	-
SMILES	SR-BI uptake up	ATG4B inh	CAL PDZ FP-1	SR-BI HDL uptake	CAL PDZ FP-2
O=C(CSc1nnc(CNC(=O)c2cccs2)o1)Nc1ccc(Br)cc1	-	-	-	-	44
O=[N+]([O-])c1ccc(O)c(/C=N/NC2=NS(=O)(=O)c3ccccc32)c1	-	-	-	87.7	-
COc1cc2cc(CCO)oc(=O)c2cc1OC	-	-	-	-	-
COC(=O)c1ccccc1NC(=S)N1CCC(N2CCCCC2)CC1	.	-	-	.	.
C=CCN1C(=O)/C(=C2/Sc3ccc(OC)cc3N2C)SC1=Nc1ccccc1	-	-	-	96	-
CSc1ncccc1C(=O)NC1CC(C)(C)Cc2c1cnn2-c1ccccc1C (stereo not given)	-	-	-	-	-
O=C(CCSCCC(=O)NN=Cc1ccc(F)cc1)NN=Cc1ccc(F)cc1	-	-	-	81.8	-
O=C(Cn1cnc2c(NCc3ccccc3)ncnc21)NCCCN1CCCC1=O	-	-	-	-	-
